# The source made the active and inactive calls. The calls are words filed in the database; no cut-off is given here.
# Columns and labels:
# [1] = test system: C6; assay: Neuroprotective activity in rat C6 cells assessed as induction of NGF release at 20 uM after 24 hrs by ELISA; format: functional
# Procedure, shortened: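 C6 glioma cells seeded at 1 × 10^5 cells/well. After 24 h, treated with compound at 20 μM in serum-free DMEM for a further 24 h. NGF secreted into the conditioned medium quantified by ELISA and expressed as % of untreated control (100%). 6-Shogaol positive control. Means ± SD of three independent experiments run in triplicate.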
# [2] = Cytotoxicity in rat C6 cells assessed as cell viability at 20 uM after 24 hrs by MTT assay; format: cell-based; details: read-out: Activity
# Procedure, shortened: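 C6 glioma cells seeded at 1 × 10^5 cells/well. After 24 h, switched to serum-free DMEM with compound at 20 μM for a further 24 h. Viability by MTT, expressed as % of untreated control. Means ± SD of three independent experiments.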
# [3] = test system: BV-2; assay: (§1) Antiinflammatory activity in mouse BV2 cells assessed as inhibition of LPS-induced NO production after 24 hrs by Griess assay; format: functional, cell-based
# Procedure, shortened: (§2)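 BV2 microglia seeded at 4 × 10^4 cells/well, given compound at various concentrations with LPS (100 ng/mL), incubated 24 h. Nitrite in the medium read with Griess reagent (0.1% N-1-naphthylethylenediamine dihydrochloride, 1% sulfanilamide in 5% phosphoric acid, equal volume of supernatant), absorbance at 570 nm after 10 min. Sodium nitrite standard curve. IC50 derived. L-NMMA positive control.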
# [4] = test system: A549; assay: Cytotoxicity in human A549 cells by SRB assay; format: functional, cell-based
# [5] = Cytotoxicity in human SKOV3 cells by SRB assay; format: functional, cell-based; details: SK-OV-3
# [6] = test system: SK-MEL-2; assay: Cytotoxicity in human SK-MEL-2 cells by SRB assay; format: functional, cell-based
# [7] = Cytotoxicity in human HCT116 cells by SRB assay; format: functional, cell-based; details: HCT-116
# [8] = test system: C6 (Rattus norvegicus); assay: Neuroprotective activity in rat C6 glioma cells assessed as induction of NGF release at 20 uM for 24 hrs
# [9] = as §1; format: functional, cell-based; details: BV-2, 24 h; procedure, shortened: as §2
# [10] = Cytotoxicity in LPS-activated mouse BV2 cells assessed as cell viability at 20 uM after 24 hrs by MTT assay; format: cell-based; details: bv-2, 24 h
# Procedure, shortened: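 Mouse microglial BV2 cells were seeded at 4 × 10^4 cells/well, treated with or without compound, stimulated with LPS (100 ng/mL), and incubated for 24 h. Viability was read by MTT assay, as the reduction of yellow MTT to purple formazan by viable cells.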
Structure (SMILES),Activity [1] [%],"viability at 24 h, 20 µM [2] [%]",inhibition [3],IC50 [4] [µM],IC50 [5] [µM],IC50 [6] [µM],IC50 [7] [µM],Activity [8] [%],IC50 [9] [µM],Activity [10]
CC(C)[C@]1(O)C=C2C(=O)C[C@@H]3[C@](C)(CCC[C@@]3(C)C(=O)O)[C@H]2CC1,175.6,94.5,inactive,> 10,> 10,> 10,> 10,,,
CO[C@]12C(=O)C[C@@H]3[C@](C)(CCC[C@@]3(C)C(=O)O)[C@H]1CC[C@@]1(C(C)C)O[C@@H]21,,,inactive,> 10,> 10,> 10,> 10,,,
CC(C)C1=C[C@@]23CC[C@@H]4[C@](C)(CCC[C@@]4(C)C(=O)O)[C@H]2C[C@@H]1OO3,153,102,inactive,> 10,> 10,> 10,> 10,,,
CO[C@@]1(C(C)C)C=C2C(=O)C[C@@H]3[C@](C)(CCC[C@@]3(C)C(=O)O)[C@H]2CC1,,,inactive,> 10,> 10,> 10,> 10,,,
CC(C)[C@]12O[C@H]1C[C@H]1C(=CC[C@@H]3[C@]1(C)CCC[C@@]3(C)C(=O)O)[C@H]2O,193.9,73.1,inactive,> 10,> 10,> 10,> 10,,,
CC(C)c1ccc2c(c1)[C@H](O)C[C@H]1[C@](C)(COC(=O)CCC(=O)O)CCC[C@]21C [ABIESADINE F],142.2,98.2,inactive,> 10,> 10,> 10,> 10,,,
CC(C)[C@]12O[C@H]1CC1=C(CC[C@H]3[C@](C)(C(=O)O)CCC[C@]13C)[C@H]2O,,,inactive,> 10,> 10,> 10,> 10,,,
CCCCC/C=C/C(=O)CCc1ccc(O)c(OC)c1 [SHOGAOL],,119,,,,,,141.8,,
CC(C)(O)c1ccc2c(c1)C(=O)C[C@H]1[C@](C)(C(=O)O)CCC[C@]21C,161.7,94.6,inactive,> 10,> 10,> 10,> 10,,,
CC(C)c1ccc2c(c1)C(=O)C[C@H]1[C@](C)(C(=O)O)CCC[C@]21C,201.8,104,inactive,> 10,> 10,> 10,> 10,,,
CC(C)(O)[C@]12O[C@H]1C[C@H]1C(=CC[C@@H]3[C@]1(C)CCC[C@@]3(C)C(=O)O)[C@H]2O,158.6,92.5,inactive,> 10,> 10,> 10,> 10,,,
CC(C)(O)c1ccc2c(c1)CC[C@H]1[C@](C)(C(=O)O)CCC[C@]21C,152.9,94.3,inactive,> 10,> 10,> 10,> 10,,,
CC(=O)OC[C@]1(C)CCC[C@]2(C)c3ccc(C(C)(C)O)cc3CC[C@@H]12,171.3,85.5,inactive,> 10,> 10,> 10,> 10,,,
CC(C)(O)[C@]12O[C@H]1C[C@@H]1[C@@]3(C)CCC[C@@](C)(C(=O)O)[C@@H]3CC[C@@]1(O)[C@H]2O,,,inactive,> 10,> 10,> 10,> 10,,,
CC(C)[C@]12C=C3[C@H](O)C[C@H]4[C@](C)(C(=O)O)CCC[C@]4(C)[C@@]3(CC1)OO2,,,inactive,> 10,> 10,> 10,> 10,,,
CC(C)c1ccc2c(c1)[C@H](O)C[C@H]1[C@](C)(C(=O)O)CCC[C@]21C,204.3,101,inactive,> 10,> 10,> 10,> 10,,,
CC(C)[C@]12O[C@H]1C[C@@H]1[C@@]3(C)CCC[C@@](C)(C(=O)O)[C@@H]3CC[C@@]1(O)[C@H]2O,,,inactive,> 10,> 10,> 10,> 10,,,
CC(C)[C@@]12C=C3[C@H](O)C[C@H]4[C@](C)(C(=O)O)CCC[C@]4(C)[C@]3(CC1)OO2,154.3,127,inactive,> 10,> 10,> 10,> 10,,,
CO[C@@]1(C(C)C)C=C2[C@H](O)C[C@@H]3[C@](C)(CCC[C@@]3(C)C(=O)O)[C@H]2CC1,169.4,78.1,inactive,> 10,> 10,> 10,> 10,,,
COc1cc([C@@H]2c3cc4c(cc3[C@@H](O[C@@H]3O[C@@H]5CO[C@@H](C)O[C@H]5[C@H](O)[C@H]3O)[C@H]3COC(=O)[C@H]23)OCO4)cc(OC)c1O [ETOPOSIDE],,,,1.4,2.6,1.5,1,,,
CC(C)[C@]12C=C3CC[C@H]4[C@](C)(C(=O)O)CCC[C@]4(C)[C@@]3(CC1)OO2,175.9,109,,> 10,> 10,> 10,> 10,,57.3,Non-toxic
CC(C)C1=C[C@@]2(O)CC[C@@H]3[C@](C)(CCC[C@@]3(C)C(=O)O)[C@H]2CC1=O,166.1,91.2,,> 10,> 10,> 10,> 10,,56.1,Non-toxic
CC(C)c1ccc2c(c1)CC[C@H]1[C@](C)(C(=O)O)CCC[C@]21C [DEHYDROABIETIC ACID],170.2,92.3,inactive,> 10,> 10,> 10,> 10,,,
CC(C)[C@]12C=C3C(=O)C[C@H]4[C@](C)(C(=O)O)CCC[C@]4(C)[C@@]3(CC1)OO2,,,,> 10,> 10,> 10,> 10,,30.1,Non-toxic
CO[C@H]1C(=O)C2=C[C@@](O)(C(C)C)CC[C@@H]2[C@@]2(C)CCC[C@@](C)(C(=O)O)[C@H]12,170.2,96.2,inactive,> 10,> 10,> 10,> 10,,,
CC(C)(O)[C@]12O[C@H]1C[C@@H]1[C@@]3(C)CCC[C@@](C)(C(=O)O)[C@@H]3CC[C@@]13O[C@H]32,,,inactive,> 10,> 10,> 10,> 10,,,
CC(C)c1ccc2c(c1)[C@@H](O)C[C@H]1[C@](C)(C(=O)O)CCC[C@]21C,165.1,96.2,inactive,> 10,> 10,> 10,> 10,,,
CC(C)[C@@]12CC[C@@H]3[C@@]4(C)CCC[C@@](C)(C(=O)O)[C@@H]4CC(=O)[C@]3(O)[C@@H]1O2,155,91.4,inactive,> 10,> 10,> 10,> 10,,,
CC(C)c1ccc2c(c1)[C@H](O)C[C@H]1[C@](C)(CO)CCC[C@]21C,177.1,89.3,inactive,> 10,> 10,> 10,> 10,,,
CC(C)c1ccc2c(c1)[C@H](O)C[C@H]1C(C)(C)CCC[C@]21C,,,inactive,> 10,> 10,> 10,> 10,,,

# From ChEMBL document CHEMBL3797062, “Diterpenes from the Trunk of Abies holophylla and Their Potential Neuroprotective and Anti-inflammatory Activities” (J Nat Prod, 2016)
